Measurements: ChEMBL document CHEMBL5329149, “Identification of macrocyclic peptides which activate bacterial cylindrical proteases” (RSC Med Chem, 2023)
pEC50: −log10 of the molar value. The source made the active and inactive calls. The rule behind the calls is not given here. Starred links: 1 amine or outer side, 2 acyl side, 3 side chain; linkers in the order of their positions; H or OH if unused. Positions of bridges follow the written chain, without caps; N, C: chain ends. Non-standard residues stand in square brackets, D forms with d. Residues, ends and D or L forms follow the SMILES beside them. *: point of attachment. Phe(3,5-F2) = N[C@@H](Cc1cc(F)cc(F)c1)C(=O)O; X1 = CN(CC(=O)O)c1nc(CC[*:1])cc(CC[*:2])n1; CH2COCH2 = O=C(C[*:1])C[*:2]; Cam = NC(=O)C*

Key:
[1] = target: T1, ATP-dependent Clp protease proteolytic subunit (Staphylococcus aureus (strain NCTC 8325)) (UniProt Q2G036); test: Induction of tetra-decameric form of Staphylococcus aureus ClpP stabilization in Tris-HCl
T1 sequence (whole entry): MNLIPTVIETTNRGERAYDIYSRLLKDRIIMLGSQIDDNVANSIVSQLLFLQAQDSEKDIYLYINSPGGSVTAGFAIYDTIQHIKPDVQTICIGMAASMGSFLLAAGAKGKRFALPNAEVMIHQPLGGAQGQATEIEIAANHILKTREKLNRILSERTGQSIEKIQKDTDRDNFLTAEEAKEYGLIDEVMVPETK
Procedure, shortened: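 S. aureus ClpP (1 mg/mL) incubated overnight at 32 °C with or without ligands (200 µM, DMSO as blank) in destabilizing buffer (100 mM Tris-HCl pH 7.6, 100 mM KCl). Oligomeric state then analysed by gel filtration on a pre-equilibrated Superdex 200 Increase 10/300 column, tetradecamer versus heptamer.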

[2] = target: T1, ATP-dependent Clp protease proteolytic subunit (Staphylococcus aureus (strain NCTC 8325)); test: Activation of Staphylococcus aureus ClpP assessed as beta-casein digestion using beta-casein/FITC casein as substrate at 200 uM incubated for 24 hrs; conditions: filed as activator
Procedure, shortened: (§1)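 Purified ClpP (1.0 µM, final) was incubated with bovine beta-casein (5.0 µM or 3 µM) and ligand at 37 °C, in 100 mM Tris-HCl pH 7.6 with 100 mM KCl or 100 mM HEPES pH 7 with 150 mM NaCl. Timed aliquots were quenched in SDS loading buffer at 90 °C for 5 min, run on SDS-PAGE, stained with Coomassie and quantified by densitometry. ≥3 independent experiments.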

[3] = target: T1, ATP-dependent Clp protease proteolytic subunit (Staphylococcus aureus (strain NCTC 8325)); test: Activation of Staphylococcus aureus ClpP assessed as FtsZ digestion at 200 uM incubated for 24 hrs by densitometric analysis; conditions: filed as activator
Procedure, shortened: (§2)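 Strep-tagged S. aureus ClpP (1.0 µM, expressed in ClpP-deficient E. coli SG1146a) digesting S. aureus FtsZ (4.0 µM, final) with ligand at 37 °C, under the same conditions as the beta-casein assay. Timed aliquots were quenched with SDS loading buffer and heated, then resolved by SDS-PAGE, Coomassie-stained and quantified by densitometry. ≥3 independent experiments.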

[4] = target: ATP-dependent Clp protease proteolytic subunit (Escherichia coli (strain K12)) (UniProt P0A6G7); test: Activation of Escherichia coli ClpP assessed as increase in fluorescence intensity using beta-casein/FITC casein as substrate at 200 uM incubated for 24 hrs
ATP-dependent Clp protease proteolytic subunit (Escherichia coli (strain K12)), sequence (P0A6G7 whole entry): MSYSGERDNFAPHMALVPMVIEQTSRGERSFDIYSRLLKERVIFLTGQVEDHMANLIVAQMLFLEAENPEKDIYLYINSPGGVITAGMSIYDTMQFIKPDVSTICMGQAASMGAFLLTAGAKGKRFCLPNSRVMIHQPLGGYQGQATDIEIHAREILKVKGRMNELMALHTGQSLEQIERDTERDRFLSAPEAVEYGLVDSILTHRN
Procedure, shortened: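 E. coli ClpP (0.5 µM, His-tagged, expressed in E. coli C41(DE3)) with FITC-casein (1.8 µM) plus bovine beta-casein (4.8 µM), final concentrations. Ligands at 200 µM in 100 mM Tris-HCl pH 7.6, 100 mM KCl, 24 h at 37 °C. Fluorescence read at ex 483/em 530 nm, mean of DMSO wells subtracted. Run in parallel without ClpP to exclude false positives. Duplicates, ≥2 independent experiments, mean ± SD.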

[5] = target: ATP-dependent Clp protease proteolytic subunit (Escherichia coli (strain K12)) (UniProt P0A6G7); test: Activation of Escherichia coli ClpP assessed as beta-casein digestion using beta-casein/FITC casein as substrate at 200 uM incubated for 24 hrs by SDS-PAGE analysis; conditions: filed as activator; procedure, shortened: as §1
[6] = target: T1, ATP-dependent Clp protease proteolytic subunit (Staphylococcus aureus (strain NCTC 8325)); test: Activation of Staphylococcus aureus ClpP assessed as FtsZ digestion at 10 uM incubated for 24 hrs by densitometric analysis; conditions: filed as activator; procedure, shortened: as §2
[7] = target: T1, ATP-dependent Clp protease proteolytic subunit (Staphylococcus aureus (strain NCTC 8325)); test: Activation of Staphylococcus aureus ClpP assessed as beta-casein digestion using beta-casein/FITC casein as substrate at 10 uM incubated for 24 hrs; conditions: filed as activator; procedure, shortened: as §1
[8] = target: T2, ATP-dependent Clp protease proteolytic subunit (Staphylococcus aureus (strain NCTC 8325), UniProt Q2G036); test: Activation of Staphylococcus aureus ClpP assessed as beta-casein digestion using beta-casein/FITC casein as substrate incubated for 24 hrs
T2 sequence (Q2G036 whole entry): T1 sequence (whole entry)

## CCCC/C=C/C(=O)N[C@@H](Cc1cc(F)cc(F)c1)C(=O)OC
[1]
  Activity: Active
[2]
  Activity: Active
[3]
  Activity: Active

## CC[C@H](C)[C@@H]1NC(=O)CNC(=O)[C@@H](NC(C)=O)CSCC(=O)CSC[C@@H](C(N)=O)NC(=O)CNC(=O)[C@@H](Cc2ccccc2)NC(=O)CNC1=O
[4]
  Activity: inactive

## CC[C@H](C)[C@@H]1NC(=O)CNC(=O)[C@@H](NC(C)=O)CSCC(=O)CSC[C@@H](C(N)=O)NC(=O)CNC(=O)[C@H](Cc2ccccc2)NC(=O)CNC1=O
[2]
  Activity: Active
[3]
  Activity: Active
[5]
  Activity: Active

## CC[C@H](C)[C@@H]1NC(=O)CNC(=O)[C@H](NC(C)=O)CSCC(=O)CSC[C@@H](C(N)=O)NC(=O)CNC(=O)[C@H](C)NC(=O)CNC1=O
[4]
  Activity: inactive

## C[C@@H]1C[C@H]2C(=O)OC[C@H](NC(=O)[C@H](Cc3cc(F)cc(F)c3)NC(=O)CCC3CCCCC3)C(=O)N3CCC[C@H]3C(=O)N3CCCC[C@H]3C(=O)N[C@@H](C)C(=O)N2C1
[1]
  Activity: Active
[6]
  Activity: Active
[7]
  Activity: Active

## CC[C@H](C)[C@H](NC(=O)CNC(=O)[C@H](CSCC(N)=O)NC(C)=O)C(=O)NCC(=O)N[C@@H](Cc1ccccc1)C(=O)NCC(=O)N[C@@H](C)C(=O)N[C@@H](CSCC(N)=O)C(N)=O (Ac-C(Cam)GIGFGAC(Cam)-NH2)
[4]
  Activity: inactive

## CC[C@H](C)[C@H](NC(=O)CNC(=O)[C@H](CSCC(N)=O)NC(C)=O)C(=O)NCC(=O)N[C@@H](Cc1ccccc1)C(=O)NCC(=O)N[C@@H](C)C(=O)N[C@H](C(=O)N[C@@H](CSCC(N)=O)C(N)=O)[C@@H](C)O (Ac-C(Cam)GIGFGATC(Cam)-NH2)
[4]
  Activity: inactive

## CC[C@H](C)[C@H](NC(=O)CNC(=O)[C@H](CSCC(N)=O)NC(C)=O)C(=O)NCC(=O)N[C@@H](Cc1ccccc1)C(=O)NCC(=O)N[C@@H](CSCC(N)=O)C(N)=O (Ac-C(Cam)GIGFGC(Cam)-NH2)
[4]
  Activity: inactive

## CC[C@H](C)[C@H](NC(=O)CNC(=O)[C@H](CSCC(N)=O)NC(C)=O)C(=O)NCC(=O)N[C@@H](Cc1cc(F)cc(F)c1)C(=O)NCC(=O)N[C@@H](CSCC(N)=O)C(N)=O (Ac-C(Cam)GIG[Phe(3,5-F2)]GC(Cam)-NH2)
[4]
  Activity: inactive

## CC[C@H](C)[C@H](NC(=O)[C@H](CSCC(N)=O)NC(C)=O)C(=O)NCC(=O)N[C@@H](Cc1ccccc1)C(=O)NCC(=O)N[C@@H](C)C(=O)N[C@@H](CSCC(N)=O)C(N)=O (Ac-C(Cam)IGFGAC(Cam)-NH2)
[4]
  Activity: inactive

## CC[C@H](C)[C@H](NC(=O)[C@H](CSCC(N)=O)NC(C)=O)C(=O)NCC(=O)N[C@@H](Cc1ccccc1)C(=O)NCC(=O)N[C@@H](C)C(=O)N[C@H](C(=O)N[C@@H](CSCC(N)=O)C(N)=O)[C@@H](C)O (Ac-C(Cam)IGFGATC(Cam)-NH2)
[4]
  Activity: inactive

## CC[C@H](C)[C@H](NC(=O)[C@H](CSCC(N)=O)NC(C)=O)C(=O)NCC(=O)N[C@@H](Cc1ccccc1)C(=O)NCC(=O)N[C@@H](CSCC(N)=O)C(N)=O (Ac-C(Cam)IGFGC(Cam)-NH2)
[4]
  Activity: inactive

## CC[C@H](C)[C@@H]1NC(=O)CNC(=O)[C@@H](NC(C)=O)CSCC(=O)CSC[C@@H](C(N)=O)NC(=O)CNC(=O)[C@H](Cc2cc(F)cc(F)c2)NC(=O)CNC1=O (Ac-CGIG[Phe(3,5-F2)]GC-NH2; linker 1-7 via CH2COCH2)
[2]
  Activity: Active
[3]
  Activity: Active
[5]
  Activity: Active
[4]; filed as activator
  Activity: Active
[8]
  pEC50: 4.39

## CC[C@H](C)[C@@H]1NC(=O)CNC(=O)[C@@H](NC(C)=O)CSCCc2cc(nc(N(C)CC(=O)O)n2)CCSC[C@@H](C(N)=O)NC(=O)CNC(=O)[C@H](Cc2cc(F)cc(F)c2)NC(=O)CNC1=O (Ac-CGIG[Phe(3,5-F2)]GC-NH2; linker 1-7 via X1)
[4]
  Activity: inactive
